Results from ChEMBL document CHEMBL2086276, “Synthesis and evaluation of mutual prodrugs of ibuprofen with menthol, thymol and eugenol” (Eur J Med Chem, 2012).

Experiments:
Rattus norvegicus [1] = assay: Antiinflammatory activity in po dosed Wistar rat assessed as inhibition of carrageenan-induced paw edema at dose molecularly equivalent to ibuprofen administered 30 mins prior to carrageenan challenge measured after 3 hrs; assay type: functional
Rattus norvegicus [2] = assay: Antiinflammatory activity in po dosed Wistar rat assessed as inhibition of carrageenan-induced paw edema at dose molecularly equivalent to ibuprofen administered 30 mins prior to carrageenan challenge measured after 4 hrs; assay type: functional
Rattus norvegicus [3] = assay: Gastrotoxicity in 24 hrs fasted po dosed Wistar rat assessed as ulcer index at dose molecularly equivalent to ibuprofen after 6 hrs; assay type: toxicity, organism-based; conditions: in vivo
Procedure, shortened: (§1)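 Rats fasted 24 h, then dosed orally as suspension in 0.5% acacia, 150 mg/kg ibuprofen or molar equivalent of prodrug; n = 6 per group. Killed 6 h after dosing, food and water then ad libitum. Stomach opened, rinsed with 5 mL saline, inspected under magnifier, ulcers scored by severity; ulcer index is the group mean, ± SEM.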

[4] = Chemical stability of the compound assessed as hydrolysis in HCl buffer at pH 1.2 by HPLC analysis; assay type: physicochemical
Procedure, shortened: (§2)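 Hydrolysis at 37 °C in sealed screw-cap vials in a water bath; pH 1.2 HCl, pH 7.4 phosphate or pH 10.0 NaOH buffer, 20 mM total buffer, ionic strength held at 0.5 M with KCl. Sampled at 15, 30, 60, 120, 240 min; ester and ibuprofen quantified by HPLC. Pseudo-first-order Kobs = 2.303/t·log(a/(a−x)); t1/2 = 0.693/Kobs.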

[5] = Octanol-buffer partition coefficient, log P of the compound by HPLC analysis; assay type: physicochemical
Procedure, shortened: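 100 mg compound in 10 mL aqueous phase plus 10 mL octanol, shaken 1 h, left 2 h at 25 °C. Each phase quantified by HPLC: C18 column, […], 1.0 mL/min, UV 254 nm. Partition coefficient = organic-phase over aqueous-phase concentration; also computed in silico.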

Rattus norvegicus [6] = assay: Antiinflammatory activity in po dosed Wistar rat assessed as inhibition of carrageenan-induced paw edema at dose molecularly equivalent to ibuprofen administered 30 mins prior to carrageenan challenge measured after 5 hrs; assay type: functional
Rattus norvegicus [7] = assay: Antiinflammatory activity in po dosed Wistar rat assessed as inhibition of carrageenan-induced paw edema at dose molecularly equivalent to ibuprofen administered 30 mins prior to carrageenan challenge measured after 2 hrs; assay type: functional
Rattus norvegicus [8] = assay: Antiinflammatory activity in po dosed Wistar rat assessed as inhibition of carrageenan-induced paw edema at dose molecularly equivalent to ibuprofen administered 30 mins prior to carrageenan challenge measured after 1 hr; assay type: functional
[9] = Half life of the compound in phosphate buffer at pH 7.4; assay type: physicochemical; procedure, shortened: as §2
Rattus norvegicus [10] = assay: Antiinflammatory activity in po dosed Wistar rat assessed as inhibition of carrageenan-induced paw edema at dose molecularly equivalent to ibuprofen administered 30 mins prior to carrageenan challenge measured after 6 hrs; assay type: functional
[11] = Half life of the compound in NaOH buffer at pH 10 by HPLC analysis; assay type: physicochemical; procedure, shortened: as §2
Rattus norvegicus [12] = assay: Antiinflammatory activity in Wistar rat model assessed as inhibition of carrageenan-induced paw edema at 20 mg/kg, po administered 30 mins prior to carrageenan challenge measured after 4 hrs; assay type: functional
Rattus norvegicus [13] = assay: Antiinflammatory activity in Wistar rat model assessed as inhibition of carrageenan-induced paw edema at 20 mg/kg, po administered 30 mins prior to carrageenan challenge measured after 5 hrs; assay type: functional
Rattus norvegicus [14] = assay: Antiinflammatory activity in Wistar rat model assessed as inhibition of carrageenan-induced paw edema at 20 mg/kg, po administered 30 mins prior to carrageenan challenge measured after 3 hrs; assay type: functional
Rattus norvegicus [15] = assay: Antiinflammatory activity in Wistar rat model assessed as inhibition of carrageenan-induced paw edema at 20 mg/kg, po administered 30 mins prior to carrageenan challenge measured after 1 hr; assay type: functional
Rattus norvegicus [16] = assay: Gastrotoxicity in 24 hrs fasted Wistar rat assessed as ulcer index at 150 mg/kg, po after 6 hrs; assay type: toxicity, organism-based; design: dose 150 mg/kg, route oral; conditions: in vivo; procedure, shortened: as §1
Rattus norvegicus [17] = assay: Antiinflammatory activity in Wistar rat model assessed as inhibition of carrageenan-induced paw edema at 20 mg/kg, po administered 30 mins prior to carrageenan challenge measured after 6 hrs; assay type: functional
Rattus norvegicus [18] = assay: Antiinflammatory activity in Wistar rat model assessed as inhibition of carrageenan-induced paw edema at 20 mg/kg, po administered 30 mins prior to carrageenan challenge measured after 2 hrs; assay type: functional

Stability [4] | logP [5] | half-life [9] | half-life [11] | Structure (SMILES) | inhibition (INH) (Rattus norvegicus [1]) | inhibition (INH) (Rattus norvegicus [2]) | UI (Rattus norvegicus [3]) | inhibition (INH) (Rattus norvegicus [6]) | inhibition (INH) (Rattus norvegicus [7]) | inhibition (INH) (Rattus norvegicus [8]) | inhibition (INH) (Rattus norvegicus [10]) | inhibition in vivo at 20 mg/kg (Rattus norvegicus [12]) | inhibition in vivo at 20 mg/kg (Rattus norvegicus [13]) | inhibition in vivo at 20 mg/kg (Rattus norvegicus [14]) | inhibition in vivo at 20 mg/kg (Rattus norvegicus [15]) | UI (Rattus norvegicus [16]) | inhibition in vivo at 20 mg/kg (Rattus norvegicus [17]) | inhibition in vivo at 20 mg/kg (Rattus norvegicus [18])
Stable | 6.69 | 6.01 h | 2.72 h | CC(C)Cc1ccc(C(C)C(=O)OC2CC(C)CCC2C(C)C)cc1 (stereo unspecified) | 48.49% | 55% | 0.91 | 64.01% | 34.08% | 31.58% | 66.84% | – | – | – | – | – | – | –
Stable | 6.27 | 5.19 h | 2.42 h | Cc1ccc(C(C)C)c(OC(=O)C(C)c2ccc(CC(C)C)cc2)c1 (racemic) | 47.63% | 55.17% | 0.83 | 61.5% | 32.52% | 29.36% | 64.01% | – | – | – | – | – | – | –
Stable | 5.63 | 2.84 h | 1.34 h | C=CCc1ccc(OC(=O)C(C)c2ccc(CC(C)C)cc2)c(OC)c1 (racemic) | 48.06% | 55.26% | 1.08 | 56.17% | 31.43% | 27.93% | 60.33% | – | – | – | – | – | – | –

Structure (SMILES) | Stability [4] | logP [5] | half-life [9] | half-life [11] | inhibition (INH) (Rattus norvegicus [1]) | inhibition (INH) (Rattus norvegicus [2]) | UI (Rattus norvegicus [3]) | inhibition (INH) (Rattus norvegicus [6]) | inhibition (INH) (Rattus norvegicus [7]) | inhibition (INH) (Rattus norvegicus [8]) | inhibition (INH) (Rattus norvegicus [10]) | inhibition in vivo at 20 mg/kg (Rattus norvegicus [12]) | inhibition in vivo at 20 mg/kg (Rattus norvegicus [13]) | inhibition in vivo at 20 mg/kg (Rattus norvegicus [14]) | inhibition in vivo at 20 mg/kg (Rattus norvegicus [15]) | UI (Rattus norvegicus [16]) | inhibition in vivo at 20 mg/kg (Rattus norvegicus [17]) | inhibition in vivo at 20 mg/kg (Rattus norvegicus [18])
CC(C)Cc1ccc(C(C)C(=O)O)cc1 (racemic) [IBUPROFEN] | – | 3.71 | – | – | – | – | – | – | – | – | – | 44% | 46.8% | 40.9% | 18.3% | 2.41 | 47.6% | 22.1%
